Published values of several laboratories.
pEC50, pIC50: −log10 of the molar value.
Read-out: cell growth or viability

Compound	cell line	assay	conditions	quantity	value
N#Cc1ccc(COC[C@H]2O[C@@H](n3c(NCc4ccc(Cl)c(Cl)c4)nc4c(N)ncnc43)[C@H](O)[C@@H]2O)cc1	HN-6	–	72 h	pIC50	5.31
CC(C)(CO)Cn1nc(-c2ccc3nc(OCC(F)(F)F)ccc3c2)c2c(N)ncnc21	CRL8155	–	–	GI50	> 10 µM
COc1cc(-c2ccc(-c3ccc(C(=N)N)nc3)s2)cc(OC)c1OC	LOX IMVI	SRB	–	GI50	1.87 µM
Cn1nnc2c(C(N)=O)ncn2c1=O	SGC-7901	–	–	pEC50	< 3.00
COC(=O)c1c(C)ncn1CC(c1c[nH]c2ccc(C)cc12)c1c[nH]c2ccc(C)cc12	human Fibroblast	MTS	20 µM, 24 h	inhibition	13.8%
c1ccc(-c2cccc(Nc3nccc(NC4CCCCC4)n3)c2)cc1	MV4-11	ATP luminescence	72 h	pEC50	< 5.40
CC(C)=CCC[C@](C)(O)[C@H]1CC[C@]2(C)[C@@H]1[C@H](O)C[C@@H]1[C@@]3(C)CC[C@H](O[C@@H]4O[C@H](CO)[C@@H](O)[C@H](O)[C@H]4O[C@@H]4O[C@H](CO)[C@@H](O)[C@H](O)[C@H]4O)C(C)(C)[C@@H]3CC[C@]12C	BEAS-2B	MTT	72 h	IC80	> 100 µM
CC(C)(CO)Cn1nc(-c2ccc3cc(OC4CC4)ccc3c2)c2c(N)ncnc21	CRL8155	–	–	GI50	> 10 µM
CC(C)Nc1ccnc(Nc2cccc(-c3nccs3)c2)n1	MV4-11	ATP luminescence	72 h	pEC50	5.02
COc1ccc(-c2ccc(-c3ccc(C(=N)N)nc3)s2)cc1	MDA-MB-468	SRB	–	GI50	1.63 µM
CC(C)Nc1ccnc(Nc2cccc(-c3ccncc3)c2)n1	MV4-11	ATP luminescence	72 h	pEC50	< 4.82
CCN(CC)CCOC(=O)C1(c2ccc([N+](=O)[O-])cc2)CCCC1	HN-6	–	72 h	pIC50	< 4.70
CCOC(=O)c1c(C)ncn1CC(c1cn(C)c2ccc([N+](=O)[O-])cc12)c1cn(C)c2ccc([N+](=O)[O-])cc12	human Fibroblast	MTS	20 µM, 24 h	inhibition	21.1%
COC(=O)c1cccc(-c2cccc(Nc3nccc(NC4CCCCC4)n3)c2)c1	MV4-11	ATP luminescence	72 h	pEC50	5.12
COC(=O)c1c(C)ncn1CC(c1cn(C)c2ccccc12)c1cn(C)c2ccccc12	human Fibroblast	MTS	20 µM, 24 h	inhibition	5.1%
COC(C)(C)CCC[C@](C)(O)[C@H]1CC[C@]2(C)[C@@H]1[C@H](O)C[C@@H]1[C@@]3(C)CC[C@H](O)C(C)(C)[C@@H]3CC[C@]12C	BEAS-2B	MTT	72 h	IC80	> 100 µM
CCc1ncn(CC(c2c[nH]c3ccc(C)cc23)c2c[nH]c3ccc(C)cc23)c1C(=O)OC	human Fibroblast	MTS	20 µM, 24 h	inhibition	6.7%
CC(C)Nc1ccnc(Nc2cccc(C(C)(C)C)c2)n1	MV4-11	ATP luminescence	72 h	pEC50	< 4.89
